In ChEMBL document CHEMBL2157870 (J Med Chem, 2012):
Values after ≈ are worked out from the molar mass of the structure shown.

How the values were obtained:
[1] = system: Plasmodium berghei; assay: Antimalarial activity against Plasmodium berghei NK-65 infected in ICR mouse assessed as parasitemia level at 100 mg/kg, po administered day 3, 4 and 5 post infection measured on day 6 by Geimsa staining; format: functional
Procedure, shortened: (§1)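 Female Swiss outbred ICR mice, 15–20 g, given 1 X 10^6 P. berghei NK-65 infected red cells from donor mice in plasma at day 0 (modified Thompson's test). Patent infection confirmed by tail blood smear on day 3. Oral single daily doses in 0.5% HEC on days 3, 4, 5. Vehicle controls. Survival recorded daily to day 30. Parasitemia from Giemsa thin films on days 3, 6, 13, 20, 27, counting ≥1000 cells.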

[2] = system: Plasmodium falciparum; assay: Antimalarial activity against Plasmodium falciparum 3D7 after 72 hrs by MSF assay; format: functional, organism-based; settings: 3D7, 72 h
[3] = system: Plasmodium falciparum; assay: Antimalarial activity against Plasmodium falciparum K1 after 72 hrs by MSF assay; format: functional, organism-based; settings: K1, 72 h
[4] = biological target: T1, ATP-sensitive inward rectifier potassium channel 11 (Homo sapiens, UniProt Q14654); assay: Inhibition of Kir6.2 by patch clamp assay
T1 sequence (Q14654 whole entry): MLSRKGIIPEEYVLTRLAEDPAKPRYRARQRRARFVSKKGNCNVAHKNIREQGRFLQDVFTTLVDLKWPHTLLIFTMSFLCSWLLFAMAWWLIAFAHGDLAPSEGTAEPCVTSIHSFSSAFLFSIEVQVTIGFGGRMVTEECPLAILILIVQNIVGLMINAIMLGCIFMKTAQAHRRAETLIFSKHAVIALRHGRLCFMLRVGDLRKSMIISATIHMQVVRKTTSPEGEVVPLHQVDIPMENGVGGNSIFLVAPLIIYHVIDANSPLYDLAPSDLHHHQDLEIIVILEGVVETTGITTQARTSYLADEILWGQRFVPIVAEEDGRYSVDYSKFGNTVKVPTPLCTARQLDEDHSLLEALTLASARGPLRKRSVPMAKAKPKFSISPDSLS

[5] = Permeability of the compound at 10 uM at pH 7.4 by PAMPA; format: ADME; settings: pH 7.4, 10 µM
Procedure, shortened: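 PAMPA: diluted compound in system solution buffer at pH 7.4 was placed in the donor well over a GIT-lipid-painted membrane, with acceptor solution buffer in the acceptor well. The sandwich was stirred for 30 min with the aqueous boundary layer set to 40 μm. Triplicate.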

[6] = Solubility of the compound in PBS at 10 mM after 18 hrs by UV spectroscopic analysis; format: physicochemical
[7] = system: Mus musculus; assay: Cmax in CD1 mouse at 20 mg/kg, po; format: ADME, organism-based; design: dose 20 mg/kg, route oral; settings: in vivo
Procedure, shortened: (§2)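 Female CD-1 mice, 8 weeks old, were given a single oral gavage dose as a suspension in 0.5% methylcellulose in sterile water. Blood was taken from three mice per time point (5 min–24 hr) into K3EDTA and processed to plasma. After acetonitrile protein precipitation, samples were analysed by LC-MS/MS with a warfarin internal standard. Noncompartmental analysis used linear-up/log-down trapezoidal AUC and at least three non-zero concentrations after Tmax.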

[8] = system: Mus musculus; assay: Cmax in CD1 mouse at 200 mg/kg, po; format: ADME, organism-based; design: dose 200 mg/kg, route oral; settings: in vivo; procedure, shortened: as §2
[9] = system: Mus musculus; assay: Cmax in CD1 mouse at 500 mg/kg, po; format: ADME, organism-based; design: dose 500 mg/kg, route oral; settings: in vivo; procedure, shortened: as §2
[10] = system: Mus musculus; assay: Tmax in CD1 mouse at 20 mg/kg, po; format: ADME, organism-based; design: dose 20 mg/kg, route oral; settings: in vivo; procedure, shortened: as §2
[11] = system: Mus musculus; assay: Tmax in CD1 mouse at 200 mg/kg, po; format: ADME, organism-based; design: dose 200 mg/kg, route oral; settings: in vivo; procedure, shortened: as §2
[12] = system: Mus musculus; assay: Tmax in CD1 mouse at 500 mg/kg, po; format: ADME, organism-based; design: dose 500 mg/kg, route oral; settings: in vivo; procedure, shortened: as §2
[13] = system: Mus musculus; assay: AUC (0 to infinity) in CD1 mouse at 20 mg/kg, po; format: ADME, organism-based, Plasma; design: time infinity, dose 20 mg/kg, route oral; settings: in vivo; procedure, shortened: as §2
[14] = system: Mus musculus; assay: AUC (0 to infinity) in CD1 mouse at 200 mg/kg, po; format: ADME, organism-based, Plasma; design: time infinity, dose 200 mg/kg, route oral; settings: in vivo; procedure, shortened: as §2
[15] = system: Mus musculus; assay: AUC (0 to infinity) in CD1 mouse at 500 mg/kg, po; format: ADME, organism-based, Plasma; design: time infinity, dose 500 mg/kg, route oral; settings: in vivo; procedure, shortened: as §2
[16] = system: Mus musculus; assay: Apparent volume of distribution during terminal phase in CD1 mouse at 20 mg/kg, po; format: ADME, organism-based; design: dose 20 mg/kg, route oral; settings: mouse, in vivo; procedure, shortened: as §2
[17] = Apparent volume of distribution during terminal phase in CD1 mouse at 200 mg/kg, po; format: ADME, organism-based; design: dose 200 mg/kg, route oral; settings: in vivo, read-out: Vz/F; procedure, shortened: as §2
[18] = Apparent volume of distribution during terminal phase in CD1 mouse at 500 mg/kg, po; format: ADME, organism-based; design: dose 500 mg/kg, route oral; settings: CD1, mouse, in vivo, read-out: Vz/F; procedure, shortened: as §2
[19] = system: Plasmodium berghei; assay: Antimalarial activity against Plasmodium berghei NK-65 infected in ICR mouse assessed as parasitemia level at 200 mg/kg, po administered day 3, 4 and 5 post infection measured on day 6 by Geimsa staining; format: functional; procedure, shortened: as §1
[20] = system: Plasmodium berghei; assay: Antimalarial activity against Plasmodium berghei NK-65 infected in ICR mouse assessed as parasitemia level at 200 mg/kg, po administered day 3, 4 and 5 post infection measured on day 13 by Geimsa staining; format: functional; procedure, shortened: as §1
[21] = system: Plasmodium berghei; assay: Antimalarial activity against Plasmodium berghei NK-65 infected in ICR mouse assessed as parasitemia level at 200 mg/kg, po administered day 3, 4 and 5 post infection measured on day 20 by Geimsa staining; format: functional; procedure, shortened: as §1
[22] = system: Plasmodium berghei; assay: Antimalarial activity against Plasmodium berghei NK-65 infected in ICR mouse assessed as survival rate at 100 mg/kg, po administered day 3, 4 and 5 post infection; format: functional; procedure, shortened: as §1
[23] = system: HEK293; assay: Cytotoxicity against human HEK293 cells at 25 uM after 72 hrs by celltiter-glo assay; format: cell-based; settings: hek293, 72 h
[24] = system: HepG2; assay: Cytotoxicity against human HepG2 cells at 25 uM after 72 hrs by celltiter-glo assay; format: cell-based; settings: hepg2, 72 h
[25] = system: Raji; assay: Cytotoxicity against human Raji cells at 25 uM after 72 hrs by celltiter-glo assay; format: cell-based
[26] = system: BJ; assay: Cytotoxicity against human BJ cells at 25 uM after 72 hrs by celltiter-glo assay; format: cell-based
[27] = biological target: T2, CYP2D6 (Homo sapiens, UniProt P10635); assay: Inhibition of CYP2D6 in human liver microsomes at 1 uM after 20 mins by LC-MS/MS analysis relative to control; values are per cent of control
T2 sequence (P10635 whole entry): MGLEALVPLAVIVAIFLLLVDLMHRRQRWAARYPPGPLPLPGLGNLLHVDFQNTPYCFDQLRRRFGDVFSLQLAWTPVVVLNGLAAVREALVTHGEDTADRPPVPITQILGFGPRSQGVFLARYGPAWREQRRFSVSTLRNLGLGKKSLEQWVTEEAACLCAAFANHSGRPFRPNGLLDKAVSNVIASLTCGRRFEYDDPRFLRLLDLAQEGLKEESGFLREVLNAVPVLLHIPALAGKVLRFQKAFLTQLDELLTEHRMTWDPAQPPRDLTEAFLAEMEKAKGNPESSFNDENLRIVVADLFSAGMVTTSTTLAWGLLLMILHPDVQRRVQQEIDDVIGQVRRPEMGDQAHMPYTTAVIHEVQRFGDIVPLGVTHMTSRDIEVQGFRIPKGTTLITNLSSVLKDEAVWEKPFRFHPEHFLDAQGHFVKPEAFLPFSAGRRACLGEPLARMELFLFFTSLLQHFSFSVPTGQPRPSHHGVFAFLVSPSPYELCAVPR

[28] = biological target: T2, CYP2D6; assay: Inhibition of CYP2D6 in human liver microsomes at 10 uM after 20 mins by LC-MS/MS analysis relative to control; values are per cent of control
[29] = Intrinsic clearance in […] mouse liver microsomes at 2 mM; format: ADME, Microsome; settings: read-out: CLH
[30] = system: Plasmodium berghei; assay: Antimalarial activity against Plasmodium berghei NK-65 infected in ICR mouse assessed as survival rate at 50 mg/kg, po administered day 3, 4 and 5 post infection; format: functional; procedure, shortened: as §1

SMILES | EC90 [2] [µM] | EC90 [3] [µM] | IC50 [4] [µM] | permeability [5] [nm/s] | solubility at 18 h, 10000 µM [6] [µM] | Cmax [7] [µM] | Cmax [8] [µM] | Tmax [10] [min] | Tmax [11] [min] | AUC [14] [µM·h] | Vd/F [17] [L/kg] | MST [22] [days] | Activity [23] | Activity [24] | Activity [25] | Activity [26] | also measured
O=C(CCc1ccccc1)c1ccccc1OCC(O)CN1CCC(c2ccccc2)CC1 (stereo unspecified) | 0.75 | 0.24 | > 5 | 4900 | 7.3 (≈ 3.24 µg/mL) | 0.0696 | 1.62 | 18 | 30 | 6.8 | 278 | 9 | Non-toxic | Non-toxic | Non-toxic | Non-toxic | Activity [1]: 33.3%; Cmax [9]: 1.75 µM; Tmax [12]: 30 min; AUC [13]: 0.224 µM·h; AUC [15]: 15.3 µM·h; Vz/F [16]: 1093.3 L/kg; Vd/F [18]: 623 L/kg; Activity [19]: 44.5%; Activity [20]: 28.4%; Activity [21]: 50.4%; % activity remaining at 20 min, 1 µM [27]: 78%; % activity remaining at 20 min, 10 µM [28]: 31%
O=C(CCc1ccccc1)c1cc(F)ccc1OCC(O)CN1CCN(C(c2ccccc2)c2ccccc2)CC1 (stereo unspecified) | 0.66 | 0.31 | > 5 | 8 | 0.2 (≈ 0.111 µg/mL) | 0.0987 | 0.907 | 60 | 60 | 6.17 | 276 |  | Non-toxic | Non-toxic | Non-toxic | Non-toxic | CLint scaled [29]: 2.04 L/h/kg
CCN(CC)CCCC(C)Nc1ccnc2cc(Cl)ccc12 (stereo unspecified) [CHLOROQUINE] |  |  |  |  |  |  |  |  |  |  |  | 22 |  |  |  |  | MST [30]: 17 days
